EC50, Activity and IC50 data for one compound are collected here from ChEMBL document CHEMBL4014338, “Discovery of Small Molecules as Multi-Toll-like Receptor Agonists with Proinflammatory and Anticancer Activities” (J Med Chem, 2017).

The EC50 is the concentration at which the effect is half-maximal. Usually IC50 stands for the concentration needed to halve the response being measured. The low end stands for inhibition by little substance, the high end for a need for much substance.

The structures appear in SMILES notation.

One test deals with T1, Toll-like receptor 3 (Homo sapiens, UniProt O15455).
T1 sequence (O15455 whole entry): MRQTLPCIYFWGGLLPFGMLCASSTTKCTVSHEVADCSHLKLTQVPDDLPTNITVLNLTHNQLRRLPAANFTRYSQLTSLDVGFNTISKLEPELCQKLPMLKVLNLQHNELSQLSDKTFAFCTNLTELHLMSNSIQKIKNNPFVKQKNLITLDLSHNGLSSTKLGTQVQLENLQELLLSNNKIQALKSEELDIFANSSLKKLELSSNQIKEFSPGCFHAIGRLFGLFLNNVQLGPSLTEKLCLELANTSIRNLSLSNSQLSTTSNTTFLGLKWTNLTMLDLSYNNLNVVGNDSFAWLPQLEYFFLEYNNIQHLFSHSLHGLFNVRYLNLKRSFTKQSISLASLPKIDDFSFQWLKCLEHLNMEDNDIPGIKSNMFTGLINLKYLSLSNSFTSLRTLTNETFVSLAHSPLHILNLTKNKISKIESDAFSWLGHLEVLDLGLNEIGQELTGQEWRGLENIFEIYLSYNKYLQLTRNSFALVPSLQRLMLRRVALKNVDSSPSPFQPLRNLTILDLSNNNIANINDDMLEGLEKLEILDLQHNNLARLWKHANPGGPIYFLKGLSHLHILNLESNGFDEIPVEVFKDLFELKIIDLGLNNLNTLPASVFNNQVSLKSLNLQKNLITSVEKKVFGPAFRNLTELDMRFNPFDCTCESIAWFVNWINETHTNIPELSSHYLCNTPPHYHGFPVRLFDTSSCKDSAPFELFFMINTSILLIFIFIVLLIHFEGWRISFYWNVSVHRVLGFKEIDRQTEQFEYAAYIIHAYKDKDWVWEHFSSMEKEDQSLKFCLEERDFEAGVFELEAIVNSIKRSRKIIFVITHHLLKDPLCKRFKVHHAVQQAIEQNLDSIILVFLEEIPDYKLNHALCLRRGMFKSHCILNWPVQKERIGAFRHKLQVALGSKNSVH
Nature of the test: Agonist activity at human TLR3 expressed in HEK293 cells assessed as induction of NF-kB activation-mediated SEAP production after 24 hrs by HTS assay. It counts as cell-based. In short, it runs like this: (§1)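 Stable HEK293 lines expressing a single hTLR plus a SEAP reporter, grown in DMEM/10% FBS with selective antibiotics. Seeded at 5 × 10^4 cells/well for 24 h at 37 °C, then treated 24 h. Supernatant mixed with QUANTI-Blue, 1 h at 37 °C, OD 620 nm. Cognate agonists: Pam3CSK4 (TLR2), poly I:C (TLR3), LPS (TLR4), FLA-BS (TLR5), R848 (TLR7). EC50 as mean ± SD.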

The subject of test [1] is HeLa. Description: Cell cycle arrest in human HeLa cells assessed as accumulation at S phase at 40 uM after 24 hrs by propidium iodide staining based flow cytometry (reference value: 31%). The class given is functional. In general terms: A flow cytometer gives signals particle by particle.
Test [2] has as its system HeLa. Description: Cell cycle arrest in human HeLa cells assessed as accumulation at G2/M phase at 10 uM after 24 hrs by propidium iodide staining based flow cytometry (reference value: 17%). The class given is functional.
The target of a further test is T2, Toll-like receptor 7 (Homo sapiens, UniProt Q9NYK1).
T2 sequence (Q9NYK1 whole entry): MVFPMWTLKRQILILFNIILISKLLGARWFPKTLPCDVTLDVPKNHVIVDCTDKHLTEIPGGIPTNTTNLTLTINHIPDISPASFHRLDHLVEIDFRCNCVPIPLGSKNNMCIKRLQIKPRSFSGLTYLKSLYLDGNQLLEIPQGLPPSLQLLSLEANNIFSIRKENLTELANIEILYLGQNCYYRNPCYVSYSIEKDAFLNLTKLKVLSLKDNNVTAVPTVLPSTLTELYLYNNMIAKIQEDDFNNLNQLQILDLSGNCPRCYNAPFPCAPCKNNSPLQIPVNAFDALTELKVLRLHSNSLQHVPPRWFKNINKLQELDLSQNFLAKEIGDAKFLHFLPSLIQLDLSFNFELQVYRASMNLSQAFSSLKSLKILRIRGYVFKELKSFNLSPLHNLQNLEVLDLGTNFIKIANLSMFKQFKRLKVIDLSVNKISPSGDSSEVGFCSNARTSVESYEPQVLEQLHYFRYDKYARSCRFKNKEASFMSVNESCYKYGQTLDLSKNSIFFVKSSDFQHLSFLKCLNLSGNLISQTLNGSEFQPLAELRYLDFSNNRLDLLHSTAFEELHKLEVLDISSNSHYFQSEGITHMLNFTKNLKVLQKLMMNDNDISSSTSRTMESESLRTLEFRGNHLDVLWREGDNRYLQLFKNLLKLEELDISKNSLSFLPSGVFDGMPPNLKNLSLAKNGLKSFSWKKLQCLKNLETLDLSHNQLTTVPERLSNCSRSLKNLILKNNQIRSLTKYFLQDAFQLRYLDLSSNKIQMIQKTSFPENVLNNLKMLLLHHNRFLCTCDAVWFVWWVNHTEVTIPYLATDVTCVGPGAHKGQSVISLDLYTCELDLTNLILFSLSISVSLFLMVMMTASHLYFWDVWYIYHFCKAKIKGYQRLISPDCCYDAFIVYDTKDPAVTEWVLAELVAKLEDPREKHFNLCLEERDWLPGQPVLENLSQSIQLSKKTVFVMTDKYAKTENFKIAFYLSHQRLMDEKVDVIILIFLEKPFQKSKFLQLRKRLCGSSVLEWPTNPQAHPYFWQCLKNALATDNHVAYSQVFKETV
Nature of the test: Agonist activity at human TLR7 expressed in HEK293 cells assessed as induction of NF-kB activation-mediated SEAP production after 24 hrs by HTS assay. The class given is cell-based. In short, it runs like this: as §1

Test [3] deals with T3, Toll-like receptor 3/8/9 (Homo sapiens) (UniProt O15455+Q9NR96+Q9NR97). Description: Agonist activity at TLR3/TLR8/TLR9 in human THP1 cells assessed as increase in IL-6 mRNA level after 12 hrs by qRT-PCR method. The class given is cell-based. In outline: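 THP-1 cells (1.5 × 10^6/well) differentiated with PMA (20 nM) for 2 days, then 24 h in fresh RPMI 1640; nonadherent cells removed. Treated with indicated compound concentrations for 12 h, washed with PBS, and mRNA measured by qRT-PCR. Expressed as fold change versus untreated control, poly I:C (5 μg/mL) as reference. Mean ± SD of three independent experiments.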
T3 sequence (Q9NR96 whole entry, looked up, one chain of several): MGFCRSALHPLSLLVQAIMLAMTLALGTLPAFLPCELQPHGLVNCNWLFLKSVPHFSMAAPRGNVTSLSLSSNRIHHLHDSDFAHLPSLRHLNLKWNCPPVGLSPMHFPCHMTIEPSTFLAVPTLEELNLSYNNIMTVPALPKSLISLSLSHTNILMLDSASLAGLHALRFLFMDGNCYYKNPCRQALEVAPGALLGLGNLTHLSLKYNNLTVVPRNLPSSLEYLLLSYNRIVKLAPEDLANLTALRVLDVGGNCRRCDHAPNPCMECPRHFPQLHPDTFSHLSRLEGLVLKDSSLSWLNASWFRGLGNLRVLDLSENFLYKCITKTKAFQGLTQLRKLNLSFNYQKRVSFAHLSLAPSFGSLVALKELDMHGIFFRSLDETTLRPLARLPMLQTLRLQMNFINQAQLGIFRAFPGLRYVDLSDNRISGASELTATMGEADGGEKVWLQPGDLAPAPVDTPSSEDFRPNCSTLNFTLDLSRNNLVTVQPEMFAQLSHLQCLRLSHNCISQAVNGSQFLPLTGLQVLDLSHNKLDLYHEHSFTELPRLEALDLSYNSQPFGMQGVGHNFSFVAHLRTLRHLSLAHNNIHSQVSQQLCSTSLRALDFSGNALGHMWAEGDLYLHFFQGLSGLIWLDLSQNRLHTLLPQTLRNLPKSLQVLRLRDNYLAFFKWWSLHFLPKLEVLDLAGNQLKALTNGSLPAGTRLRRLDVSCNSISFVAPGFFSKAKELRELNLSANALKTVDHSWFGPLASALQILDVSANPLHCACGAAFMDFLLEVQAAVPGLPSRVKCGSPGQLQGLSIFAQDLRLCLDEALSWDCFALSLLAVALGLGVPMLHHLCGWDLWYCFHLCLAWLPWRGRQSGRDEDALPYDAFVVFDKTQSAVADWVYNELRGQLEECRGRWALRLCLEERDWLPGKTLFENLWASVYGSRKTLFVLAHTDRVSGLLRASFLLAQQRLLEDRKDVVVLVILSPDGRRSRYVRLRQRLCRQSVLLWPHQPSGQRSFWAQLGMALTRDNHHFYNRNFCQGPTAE
T3 sequence (Q9NR97 whole entry, looked up, one chain of several): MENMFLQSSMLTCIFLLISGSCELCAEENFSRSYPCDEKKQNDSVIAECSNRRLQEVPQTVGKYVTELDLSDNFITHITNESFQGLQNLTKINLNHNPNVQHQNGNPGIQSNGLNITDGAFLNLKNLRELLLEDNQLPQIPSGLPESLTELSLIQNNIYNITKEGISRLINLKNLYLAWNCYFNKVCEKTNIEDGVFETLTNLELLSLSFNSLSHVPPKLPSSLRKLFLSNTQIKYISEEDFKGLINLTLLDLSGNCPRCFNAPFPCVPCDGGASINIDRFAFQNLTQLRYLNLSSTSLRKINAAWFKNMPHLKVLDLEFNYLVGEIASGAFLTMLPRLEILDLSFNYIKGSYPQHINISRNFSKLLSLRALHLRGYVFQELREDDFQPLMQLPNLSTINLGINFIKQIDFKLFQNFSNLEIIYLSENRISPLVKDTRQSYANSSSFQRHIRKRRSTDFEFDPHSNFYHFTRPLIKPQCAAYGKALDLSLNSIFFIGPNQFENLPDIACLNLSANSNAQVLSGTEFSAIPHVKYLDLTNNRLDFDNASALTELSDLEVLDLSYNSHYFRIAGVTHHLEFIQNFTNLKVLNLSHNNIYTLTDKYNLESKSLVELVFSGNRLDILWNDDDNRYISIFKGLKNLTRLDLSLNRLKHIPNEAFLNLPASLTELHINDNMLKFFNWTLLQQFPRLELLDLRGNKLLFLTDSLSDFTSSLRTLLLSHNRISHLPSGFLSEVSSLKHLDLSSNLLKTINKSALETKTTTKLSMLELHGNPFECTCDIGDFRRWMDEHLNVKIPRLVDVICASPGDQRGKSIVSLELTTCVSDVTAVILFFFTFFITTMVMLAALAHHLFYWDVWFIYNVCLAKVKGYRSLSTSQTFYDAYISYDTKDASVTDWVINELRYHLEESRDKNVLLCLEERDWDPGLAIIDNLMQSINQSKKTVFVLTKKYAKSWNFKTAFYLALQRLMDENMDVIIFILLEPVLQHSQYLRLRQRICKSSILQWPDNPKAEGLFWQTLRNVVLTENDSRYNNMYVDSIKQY
A general note: In qPCR the cycle at which signal appears reflects the starting amount.

Test [4] has as its target T3, Toll-like receptor 3/8/9 (Homo sapiens). Description: Agonist activity at TLR3/TLR8/TLR9 in human THP1 cells assessed as increase in TNFalpha production after 24 hrs by ELISA. The class given is cell-based. In short, it runs like this: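 THP-1 cells (1.5 × 10^6/well) in RPMI 1640 with 10% FBS, differentiated with PMA (20 nM) for 2 days, then 24 h in fresh medium; nonadherent cells removed. Compound added at indicated concentrations for 24 h. Supernatant TNF-α measured by ELISA. Reference ligands were poly I:C, R848 and CpG ODN2006.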
On the technique in general: ELISA stands for enzyme-linked immunosorbent assay.

In a further test the test system is HMEC. Nature of the test: Antiproliferative activity against HMEC after 72 hrs by WST1 assay. It counts as cell-based. The following applies: Homo sapiens. In short, it runs like this:
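Cells seeded at 5 × 10^3/well and left 24 h, then given a concentration series for 24, 48 or 72 h. WST-1 reagent added and incubated at 37 °C for 30 min–2 h until color change; absorbance 450 nm. Growth inhibition = (1 − [sample − background]/[control − background]) × 100. IC50 mean ± SD, three cell preparations.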

Consider `O=[N+]([O-])c1ccc(COc2cc3c(cc2OCc2ccc([N+](=O)[O-])cc2)OC2(C=C3)CCOCC2)cc1`, for which the results for the half-maximal effective concentration (EC50) at Toll-like receptor 3 and on Toll-like receptor 7 were 4.8 µM and above 100 µM, respectively. For the same compound, the Activity in the test on HeLa [1] is 41%; in the test on HeLa [2] it was 19%; in test [3], “Dose-dependent effect”; in test [4], “Dose-dependent effect”. This compound also had an IC50 in the test on HMEC of 79.5 µM.
